pIC50: −log10 of the molar value.
Experiments:
[1] = Drug level in mouse brain after 15 mins; format: ADME, tissue-based; conditions: read-out: Drug uptake
Neuropeptide S receptor [2] = biological target: T1, Neuropeptide S receptor (Homo sapiens, UniProt Q6W5P4); experiment: Antagonist activity at neuropeptide S receptor (unknown origin) assessed as intracellular calcium level by cell based assay; format: functional
T1 sequence (Q6W5P4 whole entry): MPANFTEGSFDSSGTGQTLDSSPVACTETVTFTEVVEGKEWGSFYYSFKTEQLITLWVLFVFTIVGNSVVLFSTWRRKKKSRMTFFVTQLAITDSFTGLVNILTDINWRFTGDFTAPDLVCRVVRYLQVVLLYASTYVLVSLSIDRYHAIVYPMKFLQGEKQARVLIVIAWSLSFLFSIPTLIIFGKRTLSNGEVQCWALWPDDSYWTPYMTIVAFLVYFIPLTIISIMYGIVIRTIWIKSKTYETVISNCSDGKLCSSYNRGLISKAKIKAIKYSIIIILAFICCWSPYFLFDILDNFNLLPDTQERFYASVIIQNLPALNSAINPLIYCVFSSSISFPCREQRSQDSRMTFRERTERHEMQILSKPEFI
Procedure, shortened: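 CHO cells stably expressing NPSR were seeded at 2000 cells/well and incubated overnight at 37 °C, 5% CO2. They were loaded with no-wash calcium dye for 1 h, then preincubated with compound in DMSO for 10 min. Stimulation used NPS at EC80 in PBS/0.1% BSA/0.05% Tween-20 with 500 µM Ro 20-1724. Kinetic fluorescence was read at 1 Hz: 6 s baseline, then 4 min. IC50 is the mean ± SD of two independent experiments, each in duplicate.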

Neuropeptide S receptor [3] = biological target: T1, Neuropeptide S receptor; experiment: Displacement of [125I]Tyr10-NPS from human neuropeptide S receptor expressed in CHO cells after 1.5 hrs by liquid scintillation counting; format: cell-based
Procedure, shortened: (§1)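 Whole CHO cells stably expressing human NPSR at 90–95% confluency in 24-well plates. Cells were incubated with 0.15 nM [125I]Y10-NPS plus increasing compound or unlabeled NPS in DMEM/0.1% BSA, 20°C, 1.5 hr. Nonspecific binding was defined with 1 µM unlabeled human NPS. Cells were washed, lysed in 1 N NaOH and counted by liquid scintillation. IC50 from one experiment in duplicate.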

[4] = Metabolic stability in mouse liver microsomes assessed as compound remaining after 15 mins in presence NADPH; format: ADME, Microsome; conditions: read-out: Stability
Procedure, shortened: (§2)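 Compound was incubated with mouse liver microsomes, and percent parent remaining was determined at 15, 30 and 60 min. Values are means from a single experiment run in duplicate.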

Neuropeptide S receptor [5] = biological target: T1, Neuropeptide S receptor; experiment: Displacement of [125I]Tyr10-NPS from neuropeptide S receptor (unknown origin); procedure, shortened: as §1
[6] = Metabolic stability in mouse liver microsomes assessed as compound remaining after 60 mins in absence NADPH; format: ADME, Microsome; conditions: read-out: Stability; procedure, shortened: as §2
[7] = Metabolic stability in mouse liver microsomes assessed as compound remaining after 60 mins in presence NADPH; format: ADME, Microsome; conditions: read-out: Stability; procedure, shortened: as §2
[8] = Drug level in mouse brain after 2 hrs; format: ADME, tissue-based; conditions: read-out: Drug uptake
Neuropeptide S receptor [9] = biological target: T1, Neuropeptide S receptor; experiment: Antagonist activity at neuropeptide S receptor (unknown origin) assessed as cAMP level by cell based assay; format: functional
Procedure, shortened: (§3)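 CHO cells stably expressing NPSR, 1800 cells/well in 1536-well format, seeded overnight at 37°C in medium without Geneticin. Stimulation buffer (PBS, 0.1% BSA, 0.05% Tween-20, 500µM Ro 20-1724, EC80 NPS) was added for 30 min at 37°C. cAMP was read by HTRF (d2-cAMP/cryptate anti-cAMP in lysis buffer, 30 min). IC50 is the mean with SD of two independent experiments, each run in duplicate.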

[10] = Metabolic stability in mouse liver microsomes assessed as compound remaining after 15 mins in absence NADPH; format: ADME, Microsome; conditions: read-out: Stability; procedure, shortened: as §2
Mus musculus = experiment: Inhibition of NPS-induced hyperlocomotion in mouse at 50 mg/kg, ip after 90 mins; format: functional; conditions: 1.5 h, route intraperitoneal
Neuropeptide S receptor [11] = biological target: T1, Neuropeptide S receptor; experiment: Antagonist activity at neuropeptide S receptor (unknown origin) expressed in CHO cells assessed as inhibition of NPS-induced ERK activation after 20 mins by HTRF assay; format: cell-based
Neuropeptide S receptor [12] = biological target: T1, Neuropeptide S receptor; experiment: Antagonist activity at neuropeptide S receptor (unknown origin) expressed in CHO cells assessed as cAMP level after 30 mins by […] assay; format: functional, cell-based; conditions: read-out: IC50; procedure, shortened: as §3
Neuropeptide S receptor [13] = biological target: T1, Neuropeptide S receptor; experiment: Antagonist activity at neuropeptide S receptor (unknown origin) expressed in CHO cells assessed as inhibition of NPS-induced calcium mobilization after 10 mins by fluorescence assay; format: functional, cell-based; conditions: read-out: IC50
Procedure, shortened: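 CHO-NPSR cells, 2000/well in 1536-well plates, incubated overnight, then loaded with no-wash calcium dye for 1 h at 37°C. Compound in DMSO was added for 10 min. Baseline fluorescence was recorded 6 s at 1 Hz, then EC80 NPS in stimulation buffer was added and recording continued 4 min at 1 Hz on a kinetic reader. IC50 is the mean with SD of two independent experiments in duplicate.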

[14] = Metabolic stability in mouse liver microsomes assessed as compound remaining after 30 mins in presence NADPH; format: ADME, Microsome; conditions: read-out: Stability; procedure, shortened: as §2
[15] = Metabolic stability in mouse liver microsomes assessed as compound remaining after 30 mins in absence NADPH; format: ADME, Microsome; conditions: read-out: Stability; procedure, shortened: as §2

Work on O=C(NCc1ccc(F)cc1)N1CCN2C(=O)OC(c3ccccc3)(c3ccccc3)C2C1 (stereo unspecified) yielded a concentration at 0.25 h [1] of 6 µM, a pIC50 (Neuropeptide S receptor [2]) of 7.55 and a pIC50 (Neuropeptide S receptor [3]) of 7.60. For the same molecule, the remaining at 0.25 h [4] was 29%, the pIC50 (Neuropeptide S receptor [5]) was 7.32 and the remaining at 1 h [6] was 101%. It also gave a remaining at 1 h [7] of 2%, a concentration at 2 h [8] of 2 µM and a pIC50 (Neuropeptide S receptor [9]) of 6.38. For the same molecule, the remaining at 0.25 h [10] was 105%, the inhibition in vivo at 50 mg/kg (Mus musculus) was 50% and the pIC50 (Neuropeptide S receptor [11]) was 7.85. It also gave a pIC50 (Neuropeptide S receptor [12]) of 8.28, a pIC50 (Neuropeptide S receptor [13]) of 6.38 and a remaining at 0.5 h [14] of 9%. The remaining at 0.5 h [15] was 96%.

Source: ChEMBL document CHEMBL3085664, “Structure-activity relationship of imidazopyridinium analogues as antagonists of neuropeptide s receptor” (J Med Chem, 2013)
